# Measurements as given in ChEMBL document CHEMBL3232757, “Structure-activity relationships for withanolides as inducers of the cellular heat-shock response” (J Med Chem, 2014).
# Peptide text beside a SMILES is read from it. * marks the point of attachment. Cbz = O=C(OCc1ccccc1)*
# Key:
# [1] = molecular target: Heat shock 70 kDa protein 6 (Homo sapiens) (UniProt P17066); assay: Induction of […] (unknown origin)-mediated heat shock response expressed in human 293T cells coexpressing GFP assessed as heat shock index after overnight incubation by luciferase reporter gene assay relative to control; format: cell-based
# Sequence of Heat shock 70 kDa protein 6 (Homo sapiens) (P17066 whole entry, the tested form may be a part): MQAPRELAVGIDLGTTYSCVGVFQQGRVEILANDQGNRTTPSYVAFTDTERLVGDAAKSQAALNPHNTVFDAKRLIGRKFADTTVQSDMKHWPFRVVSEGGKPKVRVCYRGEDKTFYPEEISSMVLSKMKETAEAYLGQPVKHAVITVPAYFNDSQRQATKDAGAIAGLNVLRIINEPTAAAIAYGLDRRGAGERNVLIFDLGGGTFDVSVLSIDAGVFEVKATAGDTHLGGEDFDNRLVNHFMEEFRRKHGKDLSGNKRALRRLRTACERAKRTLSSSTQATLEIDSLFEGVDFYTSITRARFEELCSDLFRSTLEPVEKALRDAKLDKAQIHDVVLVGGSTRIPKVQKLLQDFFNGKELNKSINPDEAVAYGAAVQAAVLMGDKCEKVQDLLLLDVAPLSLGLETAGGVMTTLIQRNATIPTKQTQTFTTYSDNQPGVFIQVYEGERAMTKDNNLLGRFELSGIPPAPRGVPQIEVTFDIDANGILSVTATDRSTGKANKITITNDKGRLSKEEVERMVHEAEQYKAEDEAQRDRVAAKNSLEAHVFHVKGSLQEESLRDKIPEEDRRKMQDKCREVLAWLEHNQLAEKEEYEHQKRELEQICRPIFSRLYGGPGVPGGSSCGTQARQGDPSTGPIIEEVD
# In short: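 293T cells transduced with a lentiviral EGFP–firefly luciferase fusion under HSP70B′ promoter elements, enriched by heat shock (42 °C, 1 h) plus FACS, then reverse-sorted to remove constitutive expressers. Cells in DMEM/10% FBS were seeded at 20 000/well and given serial dilutions next day, quadruplicate wells, overnight. Read by Steady-Glo luminescence. Index = [Log2(treated/control)]/concentration (μM) at maximal response.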
# [2] = Cytotoxicity against human NCI-H929 cells after 3 days by Alamar blue assay; format: functional, cell-based; conditions: NCI-H929, 72 h
# [3] = Cytotoxicity against human CHP100 cells assessed as inhibition of cell survival at 4 uM after 24 hrs by MTT assay relative to control; format: functional; conditions: CHP100, 24 h
# [4] = Cytotoxicity against human CHP100 cells assessed as inhibition of cell survival after 24 hrs by MTT assay; format: functional, cell-based; conditions: CHP100, 24 h
fold change (FC) [1],SMILES,IC50 [2],inhibition at 4 µM [3],IC50 [4],Activity [1]
0.36,CC(=O)OCC1=C(C)C[C@H]([C@@H](C)[C@H]2CC[C@H]3[C@@H]4C[C@H]5O[C@]56[C@@H](O)[C@@H](OS(=O)(=O)O)CC(=O)[C@]6(C)[C@H]4CC[C@]23C)OC1=O,1.12 µM,> 80%,0.73 µM,
0.92,CC(=O)OCC1=C(C)C[C@H]([C@@H](C)[C@H]2CC[C@H]3[C@@H]4C[C@H]5O[C@]56C(=O)C=CC(=O)[C@]6(C)[C@H]4CC[C@]23C)OC1=O,0.46 µM,> 80%,0.39 µM,
1.68,CC1=C(CO)C(=O)O[C@@H]([C@@H](C)[C@H]2CC[C@H]3[C@@H]4C[C@H]5O[C@]56[C@H](O)C=CC(=O)[C@]6(C)[C@H]4CC[C@]23C)C1,0.28 µM,> 80%,0.93 µM,
0,CC1=C(CO)C(=O)O[C@@H]([C@@H](C)[C@H]2CC[C@H]3[C@@H]4C[C@H]5O[C@]56[C@@H](O)[C@@H](n5cnc7c(N)ncnc75)CC(=O)[C@]6(C)[C@H]4CC[C@]23C)C1,0.61 µM,,,
0.2,CC1=C(COS(=O)(=O)O)C(=O)O[C@@H]([C@@H](C)[C@H]2CC[C@H]3[C@@H]4C[C@H]5O[C@]56[C@@H](O)C=CC(=O)[C@]6(C)[C@H]4CC[C@]23C)C1,3.32 µM,,,
1.73,CC(=O)O[C@H]1C=CC(=O)[C@]2(C)[C@H]3CC[C@]4(C)[C@@H]([C@H](C)[C@H]5CC(C)=C(CO)C(=O)O5)CC[C@H]4[C@@H]3C[C@H]3O[C@]132,0.25 µM,> 80%,0.78 µM,
0.78,CC(=O)OCC1=C(C)C[C@H]([C@@H](C)[C@H]2CC[C@H]3[C@@H]4C[C@H]5O[C@]56[C@@H](OC(C)=O)[C@@H](OS(=O)(=O)O)CC(=O)[C@]6(C)[C@H]4CC[C@]23C)OC1=O,1.04 µM,> 80%,0.39 µM,
0.59,CC1=C(CO)C(=O)O[C@@H]([C@@H](C)[C@H]2CC[C@H]3[C@@H]4C[C@H]5O[C@]56[C@@H](O)[C@H](n5ccc(=O)[nH]c5=O)CC(=O)[C@]6(C)[C@H]4CC[C@]23C)C1,0.54 µM,> 80%,0.96 µM,
0,CC1=C(CO)C(=O)O[C@@H]([C@@H](C)[C@H]2CC[C@H]3[C@@H]4C[C@@H](O)[C@@]5(O)CC=CC(=O)[C@]5(C)[C@H]4CC[C@]23C)C1 [JABOROSALACTONE D],> 10 µM,,,
0,CC1=C(COS(=O)(=O)O)C(=O)O[C@@H]([C@@H](C)[C@H]2CC[C@H]3[C@@H]4C[C@H]5O[C@]56[C@@H](OS(=O)(=O)O)C=CC(=O)[C@]6(C)[C@H]4CC[C@]23C)C1,> 10 µM,,,
0,CC1=C(CO)C(=O)O[C@@H]([C@@H](C)[C@H]2CC[C@H]3[C@@H]4C[C@H]5O[C@]56[C@@H](O)[C@@H](N=[N+]=[N-])CC(=O)[C@]6(C)[C@H]4CC[C@]23C)C1,1.65 µM,> 80%,0.81 µM,
0,CCCCO[C@H]1CC(=O)[C@]2(C)[C@H]3CC[C@]4(C)[C@@H]([C@H](C)[C@H]5CC(C)=C(CO)C(=O)O5)CC[C@H]4[C@@H]3C[C@H]3O[C@]32[C@H]1O,8.74 µM,,,

# The next lines start with the compound.
SMILES,fold change (FC) [1],IC50 [2],inhibition at 4 µM [3],IC50 [4],Activity [1]
CC(=O)OCC1=C(C)C[C@H]([C@@H](C)[C@H]2CC[C@H]3[C@@H]4C[C@@H](OC(C)=O)[C@@]5(O)CC=CC(=O)[C@]5(C)[C@H]4CC[C@]23C)OC1=O,0,> 10 µM,,,
CC1=C(C)C(=O)O[C@@H]([C@](C)(O)[C@H]2CC[C@H]3[C@@H]4[C@@H]5O[C@@H]5[C@@]5(O)CC=CC(=O)[C@]5(C)[C@H]4CC[C@]23C)C1 [WITHANOLIDE A],0,> 10 µM,,,
CC1=C(CO)C(=O)O[C@@H]([C@@H](C)[C@H]2CC[C@H]3[C@@H]4C[C@H]5O[C@]56[C@@H](O)C=CC(=O)[C@]6(C)[C@H]4C[C@@H](O)[C@]23C)C1,0,4.3 µM,,,
CC1=C(CO)C(=O)O[C@@H]([C@@H](C)[C@H]2CC[C@H]3[C@@H]4CC=C5C[C@@H](O)C[C@H](O)[C@]5(C)[C@H]4CC[C@]23C)C1,0,4.96 µM,,,
CC(=O)O[C@H]1C=CC(=O)[C@]2(C)[C@H]3CC[C@]4(C)[C@@H]([C@H](C)[C@H]5CC(C)=C(C)C(=O)O5)CC[C@H]4[C@@H]3C[C@H]3O[C@]132,1.53,0.43 µM,> 80%,0.76 µM,
CC(=O)OCC1=C(C)C[C@H]([C@@H](C)[C@H]2CC[C@H]3[C@@H]4C[C@H]5O[C@]56[C@@H](OC(C)=O)C=CC(=O)[C@]6(C)[C@H]4C[C@@H](OC(C)=O)[C@]23C)OC1=O,3.31,0.18 µM,> 80%,0.28 µM,Dose-dependent effect
CC1=C(CO)C(=O)O[C@@H]([C@@H](C)[C@H]2CC[C@H]3[C@@H]4C[C@H]5O[C@]56[C@@H](O)[C@@H](OS(=O)(=O)O)CC(=O)[C@]6(C)[C@H]4CC[C@]23C)C1,0,5.25 µM,,,
CC1=C(CO)C(=O)O[C@@H]([C@@H](C)[C@H]2CC[C@H]3[C@@H]4C[C@H](O)[C@]5(O)[C@@H](O)C=CC(=O)[C@]5(C)[C@H]4CC[C@]23C)C1,0,> 10 µM,,,
CC1=C(CO)C(=O)O[C@@H]([C@@H](C)[C@H]2CC[C@H]3[C@@H]4C[C@H]5O[C@]56C(=O)C=CC(=O)[C@]6(C)[C@H]4CC[C@]23C)C1,0.79,1.16 µM,,,
CC(=O)OCC1=C(C)C[C@H]([C@@H](C)[C@H]2C[C@@H](OC(C)=O)[C@H]3[C@@H]4C[C@H]5O[C@]56[C@@H](OC(C)=O)C=CC(=O)[C@]6(C)[C@H]4CC[C@@]32C)OC1=O,1.65,0.24 µM,> 80%,0.31 µM,
CC1=C(CO)C(=O)O[C@@H]([C@@H](C)[C@H]2CC[C@H]3[C@@H]4C[C@H]5O[C@]56[C@@H](O)CCC(=O)[C@]6(C)[C@H]4CC[C@]23C)C1,0,> 10 µM,,,
CC1=C(CO)C(=O)O[C@@H]([C@@H](C)[C@H]2CC[C@H]3[C@@H]4CC=C5[C@@H](O)C=CC(=O)[C@]5(C)[C@H]4CC[C@]23C)C1,0,5.09 µM,,,
CC1=C(CO)C(=O)O[C@@H]([C@@H](C)[C@H]2C[C@@H](O)[C@H]3[C@@H]4C[C@H]5O[C@]56[C@@H](O)C=CC(=O)[C@]6(C)[C@H]4CC[C@@]32C)C1,0,3.83 µM,,,
CC(=O)OCC1=C(C)C[C@H]([C@@H](C)[C@H]2CC[C@H]3[C@@H]4[C@@H]5O[C@@H]5[C@@]5(O)CC=CC(=O)[C@]5(C)[C@H]4CC[C@]23C)OC1=O,0,> 10 µM,,,
CC1=C(C)C(=O)O[C@@H]([C@@H](C)[C@H]2CC[C@H]3[C@@H]4C[C@H]5O[C@]56[C@@H](O)C=CC(=O)[C@]6(C)[C@H]4CC[C@]23C)C1,0.52,0.88 µM,> 80%,0.64 µM,
CC(=O)OCC1=C(C)C[C@H]([C@@H](C)[C@H]2CC[C@H]3[C@@H]4C[C@H]5O[C@]56[C@@H](O)C=CC(=O)[C@]6(C)[C@H]4CC[C@]23C)OC1=O,3.81,0.25 µM,> 80%,0.23 µM,Dose-dependent effect
CC1=C(CO)C(=O)OC([C@@H](C)C2CCC3C4C(CC[C@@]32C)[C@@]2(C)C(=O)C=CC[C@]2(O)[C@H]2O[C@@H]42)C1 (some centres undefined),0,> 10 µM,,,
CC1=C(CO)C(=O)O[C@@H]([C@@H](C)[C@H]2CC[C@H]3[C@@H]4C[C@H]5O[C@]56[C@@H](O)[C@@H](O)CC(=O)[C@]6(C)[C@H]4CC[C@]23C)C1 [VISCOSALACTONE B],0,> 10 µM,,,
"CC(=O)OCC1=C(C)C[C@H]([C@@H](C)[C@H]2CC[C@H]3[C@@H]4CC=C5C(OC(C)=O)C=CC(=O)[C@]5(C)[C@H]4CC[C@]23C)OC1=O (single isomer, unassigned)",0.9,1.63 µM,> 80%,0.53 µM,
CC(=O)OCC1=C(C)C[C@H]([C@@H](C)[C@H]2CC[C@H]3[C@@H]4C[C@H](OC(C)=O)[C@]5(O)[C@@H](OC(C)=O)C=CC(=O)[C@]5(C)[C@H]4CC[C@]23C)OC1=O,0.74,2.29 µM,,,
CC(C)C[C@@H](C=O)NC(=O)[C@H](CC(C)C)NC(=O)[C@H](CC(C)C)NC(=O)OCc1ccccc1 [MG-132] (Cbz-Leu-Leu-Leu-aldehyde),0.71,0.17 µM,,,
